Laboratory results as given in ChEMBL document CHEMBL1129238, “Structure--activity relationships of 1-(2-Deoxy-2-fluoro-beta-L-arabinofuranosyl)pyrimidine nucleosides as anti-hepatitis B virus agents” (J Med Chem, 1996).
pEC50, pIC50: −log10 of the molar value.

Key:
[1] = species on record: Homo sapiens; assay: The growth inhibition activity for the compound was evaluated in 2.2.15 cells.; format: functional, cell-based; conditions: HepG2 2.2.15
Method in brief: (§1)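 Cytotoxicity (growth inhibition, IC50) measured in 2.2.15 cells and in CEM cells, with compounds tested at concentrations up to 200 μM.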

[2] = species on record: Homo sapiens; assay: Anti hepatitis-B virus activity was evaluated in 2.2.15 cells.; format: functional, cell-based; conditions: HepG2 2.2.15
Method in brief: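 HBV-producing 2.2.15 cells; EC50 reported; compounds examined at concentrations up to 10 μM.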

[3] = test system: CCRF-CEM; assay: The growth inhibition activity for the compound was evaluated in CEM cells.; format: functional, cell-based; conditions: Homo sapiens; method in brief: as §1
[4] = species on record: Homo sapiens; assay: Selectivity index was determined from the ratio of IC50 to the EC50 values evaluated in 2.2.15 cells.; format: functional, HepG2 2.2.15
Method in brief: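 Selectivity computed as the ratio of the growth-inhibition IC50 to the anti-HBV EC50, both from 2.2.15 cells. Compounds were tested up to 200 μM for toxicity and up to 10 μM for antiviral activity.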

| SMILES | pIC50 [1] | pEC50 [2] | pIC50 [3] | Selectivity [4] |
| --- | --- | --- | --- | --- |
| Nc1nc(=O)n([C@H]2O[C@@H](CO)[C@H](O)[C@H]2F)cc1Cl | < 3.70 | < 5.00 |  |  |
| O=c1[nH]c(=O)n([C@@H]2O[C@H](CO)[C@@H](O)[C@H]2F)cc1I | < 3.70 | < 5.00 |  |  |
| Nc1nc(=O)n([C@H]2O[C@@H](CO)[C@H](O)[C@H]2F)cc1Br | < 3.70 | < 5.00 |  |  |
| O=c1[nH]c(=O)n([C@H]2O[C@@H](CO)[C@H](O)[C@H]2F)cc1Br | < 3.70 | < 5.00 |  |  |
| O=c1[nH]c(=O)n([C@H]2O[C@@H](CO)[C@H](O)[C@@H]2F)cc1/C=C/Br | < 3.70 | < 5.00 | < 4.00 |  |
| CCc1cn([C@H]2O[C@@H](CO)[C@H](O)[C@@H]2F)c(=O)[nH]c1=O | < 3.70 | < 5.00 |  |  |
| Nc1nc(=O)n([C@H]2O[C@@H](CO)[C@H](O)[C@H]2F)cc1F | < 3.70 | < 5.00 |  |  |
| O=c1[nH]c(=O)n([C@@H]2O[C@H](CO)[C@@H](O)[C@@H]2F)cc1C(F)(F)F | < 3.70 | < 5.00 |  |  |
| O=c1[nH]c(=O)n([C@H]2O[C@@H](CO)[C@H](O)[C@H]2F)cc1Cl | < 3.70 | < 5.00 |  |  |
| C#Cc1cn([C@H]2O[C@@H](CO)[C@H](O)[C@H]2F)c(=O)[nH]c1=O | < 3.70 | < 5.00 |  |  |
| Cc1cn([C@@H]2O[C@H](CO)[C@@H](O)[C@@H]2F)c(=O)[nH]c1=O [5-METHYL-2'-FLUOROARAURACIL] | < 3.70 | 7.00 | < 3.70 | >2000 |
| Nc1nc(=O)n([C@@H]2O[C@H](CO)[C@@H](O)[C@@H]2F)cc1I [FIACITABINE] | < 3.70 | 5.30 |  | >40 |
| O=c1[nH]c(=O)n([C@H]2O[C@@H](CO)[C@H](O)[C@H]2F)cc1F | < 3.70 | < 5.00 |  |  |
| Nc1ccn([C@@H]2O[C@H](CO)[C@@H](O)[C@@H]2F)c(=O)n1 | < 3.70 | 5.85 | < 4.00 | >140 |
